The test system of series [1] is Salmonella typhimurium. The experiment in a line: Mutagenic activity in Salmonella Typhimurium TA98 assessed as number of revertants after 44 hrs by Ames test in presence of rat liver S9 fraction. It counts as toxicity, organism-based. To be noted: salmonella enterica subsp. enterica serovar typhimurium, s9, 44 h. In outline: (§1)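 Pre-incubation Ames method. Compound at 0.03, 0.06, 0.13, 0.25 or 0.5 mg in DMSO, mixed with 0.5 mL rat liver S9 mix (P450s plus NADPH-regenerating system) and 0.1 mL tester-strain culture. Shaken 30 min at 37 °C, then top agar added and poured onto minimal-glucose agar. Revertant colonies counted after 44 h at 37 °C. Duplicate plates, experiments repeated at least twice; mean of duplicates.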
On the technique in general: The Ames test uses bacterial strains that need an amino acid and regain growth without it when mutated back.

Series [2] concerns Salmonella typhimurium. Description: Mutagenic activity in Salmonella Typhimurium TA98 assessed as number of revertants after 44 hrs by Ames test. Format: toxicity, organism-based. As to conditions: salmonella enterica subsp. enterica serovar typhimurium. A digest of the protocol: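 Pre-incubation Ames method without metabolic activation. Compound at 0.03, 0.06, 0.13, 0.25 or 0.5 mg in DMSO, mixed with 0.5 mL 0.1 M sodium phosphate buffer (pH 7.4) and 0.1 mL tester-strain culture. Shaken 30 min at 37 °C, then plated in top agar on minimal-glucose agar. Colonies counted after 44 h at 37 °C. Duplicate plates, at least two experiments; mean of duplicates.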

In series [3] the test system is Salmonella typhimurium. Description: Mutagenic activity in Salmonella Typhimurium TA100 assessed as number of revertants after 44 hrs by Ames test in presence of rat liver S9 fraction. To be noted: salmonella enterica subsp. enterica serovar typhimurium, s9, 44 h. Format: toxicity, organism-based. In outline: as §1
For series [4], the system named is Salmonella typhimurium. The experiment in a line: Cytotoxicity against Salmonella Typhimurium TA98. It counts as organism-based. As to conditions: salmonella enterica subsp. enterica serovar typhimurium.
Series [5] deals with Salmonella typhimurium. The experiment in a line: Cytotoxicity against Salmonella Typhimurium TA98 in presence of rat liver S9 fraction. Format: organism-based. As to conditions: salmonella enterica subsp. enterica serovar typhimurium.

Activity data for 18 molecules are collected here from ChEMBL document CHEMBL1764971, “7-azabicyclo[2.2.1]heptane as a structural motif to block mutagenicity of nitrosamines” (Bioorg Med Chem, 2011).

Regarding `O=NN1C2c3ccccc3C1C(C(F)(F)F)C2C(F)(F)F` (stereo unspecified), the Activity entry in series [1], in series [2] and in series [3] was “Non-toxic” in each case.

Turning to `O=NN1C2CCC1CC2`, the Activity result in series [1], in series [2] and in series [3] was “Non-toxic” in each case.

Take `O=NN1C2CC(O)C1c1ccccc12` (stereo unspecified): the Activity result in series [1], in series [2] and in series [3] was “Non-toxic” in each case.

Consider `COc1cc2c(cc1OC)C1CCC2N1N=O`, for which the Activity result in series [1], in series [2] and in series [3] was “Toxic” each time.

As to `O=NN1C2CCC1c1ccccc12`, the Activity entry in series [1], in series [2] and in series [3] was “Non-toxic” each time.

As for `COC(=O)C1CC2(COCc3ccccc3)CCC1N2N=O` (stereo unspecified), the Activity entry in series [1], in series [2] and in series [3] was “Non-toxic” throughout.

`CN1C(=O)[C@@H]2C3c4ccccc4C([C@@H]2C1=O)N3N=O`: the Activity result in series [1], in series [2] and in series [3] was “Non-toxic” throughout.

Turning to `O=NN1C2C=CC1c1cc([N+](=O)[O-])ccc12` (stereo unspecified), the Activity result in series [1], in series [2] and in series [3] was “Toxic” in each case.

Consider `CCOC(=O)CCN1C(=O)C2C(C1=O)C1c3ccccc3C2N1N=O` (stereo unspecified), for which the Activity result in series [1], in series [2] and in series [3] was “Non-toxic” in each case.

`O=NN1C2CC(O)C1c1ccc([N+](=O)[O-])cc12` (stereo unspecified): the Activity entry in series [1], in series [2] and in series [3] was “Toxic” throughout.

Regarding `COC(=O)C1C(C(=O)OC)C2CCC1N2N=O` (stereo unspecified), the Activity entry in series [1], in series [2] and in series [3] was “Non-toxic” each time.

Take `COC(=O)C1CC2c3ccccc3C1N2N=O` (stereo unspecified): the Activity entry in series [1], in series [2] and in series [3] was “Non-toxic” in each case.

As for `COC(=O)C1C(C(=O)OC)C2c3ccccc3C1N2N=O` (stereo unspecified), the Activity entry in series [1], in series [2] and in series [3] was “Non-toxic” throughout.

Consider `O=NN1C2c3ccccc3C1C1C(=O)N(c3ccccc3)C(=O)C12` (stereo unspecified), for which the Activity entry in series [1] is listed as “Non-toxic”; in series [4], “Toxic”; in series [2], “Non-toxic”; in series [3] it was “Non-toxic”; in series [5], “Non-toxic”.

For the molecule `O=NN1Cc2ccccc2C1`, the Activity result in series [1] is “Toxic”; in series [2], “Non-toxic”; in series [3], “Toxic”.

On to `O=NN1CCCC1`, for which the Activity result in series [1] was “Toxic”; in series [2] it was “Non-toxic”; in series [3] it was “Toxic”.

Consider `O=NN1C2CCC1c1cc([N+](=O)[O-])ccc12` (stereo unspecified), for which the Activity result in series [1], in series [2] and in series [3] was “Non-toxic” throughout.

Take `COCC12CCC(C(C(=O)OC)C1)N2N=O` (stereo unspecified): the Activity result in series [1], in series [2] and in series [3] was “Non-toxic” in each case.
